Test results: ChEMBL document CHEMBL4346672, “Antimicrobial and KPC/AmpC inhibitory activity of functionalized benzosiloxaboroles” (Eur J Med Chem, 2019)
Values after ≈ are worked out from the molar mass of the structure shown. Active and inactive are the calls of the source. No cut-off for these calls is given here.

How the values were obtained:
[1] = Dissociation constant, pKa1 of compound in 0.1 M NaOH by potentiometric analysis; format: physicochemical
[2] = tested on: Candida albicans; assay: Antifungal activity against Candida albicans ATCC 90028 assessed as decrease in fungal cell growth at 0.78 to 12.5 mg/L incubated for 24 hrs by CLSI broth dilution method; format: functional; conditions: ATCC 90028, 24 h
In short: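 Yeast broth dilution in RPMI 1640 with 2% glucose, compounds in DMSO. Yeasts pre-grown on Sabouraud dextrose agar. Growth read after 35 °C, 24 h.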

[3] = tested on: Saccharomyces cerevisiae; assay: Antifungal activity against Saccharomyces cerevisiae ATCC 9763 assessed as decrease in fungal cell growth at 0.78 to 12.5 mg/L incubated for 24 hrs by CLSI broth dilution method; format: functional; conditions: ATCC 9763, 24 h
In short: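 Yeast strain subcultured on Sabouraud dextrose agar for 24–48 h at 30 °C before testing. Compounds dissolved in DMSO.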

[4] = tested on: Candida parapsilosis; assay: Antifungal activity against Candida parapsilosis ATCC 22019 assessed as diameter of zone inhibition incubated for 24 hrs by CLSI disc diffusion method; format: functional
In short: (§1)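 Yeast disc diffusion on Mueller-Hinton agar supplemented with 2% glucose and 0.5 mg/L methylene blue. Compounds in DMSO. Yeasts subcultured on Sabouraud dextrose agar before testing. Zones read after 35 °C, 24 h.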

[5] = tested on: Pichia kudriavzevii; assay: Antifungal activity against Candida krusei ATCC 6258 assessed as diameter of zone inhibition incubated for 24 hrs by CLSI disc diffusion method; format: functional; in short: as §1
[6] = tested on: Saccharomyces cerevisiae; assay: Antifungal activity against Saccharomyces cerevisiae ATCC 9763 diameter of zone inhibition incubated for 24 hrs by CLSI disc diffusion method; format: functional
In short: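 Disc-diffusion run on Mueller-Hinton II agar with 2% glucose and 0.5 mg/L methylene blue, using compounds in DMSO. Yeast was precultured on Sabouraud dextrose agar (24–48 h, 30 °C). Zones read after 24 h at 35 °C.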

[7] = tested on: Klebsiella pneumoniae; assay: Antibacterial activity against Klebsiella pneumoniae ATCC 13883 measured after 18 hrs by CLSI broth dilution method; format: functional; conditions: ATCC 13883, 18 h
In short: (§2)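 Broth MIC in Mueller-Hinton II broth following CLSI, compounds dissolved in DMSO. Strains subcultured twice on tryptic soy agar before testing. Growth read after 35 °C, 18 h.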

[8] = tested on: Bordetella bronchiseptica; assay: Antibacterial activity against Bordetella bronchiseptica ATCC 4617 measured after 18 hrs by CLSI broth dilution method; format: functional; conditions: ATCC 4617, 18 h; in short: as §2
[9] = tested on: Acinetobacter baumannii; assay: Antibacterial activity against Acinetobacter baumannii ATCC 19606 measured after 18 hrs by CLSI broth dilution method; format: functional; conditions: ATCC 19606, 18 h; in short: as §2
[10] = tested on: Stenotrophomonas maltophilia; assay: Antibacterial activity against Stenotrophomonas maltophilia ATCC 13637 measured after 18 hrs by CLSI broth dilution method; format: functional; conditions: ATCC 13637, 18 h; in short: as §2
[11] = tested on: Burkholderia cepacia; assay: Antibacterial activity against Burkholderia cepacia ATCC 25416 measured after 18 hrs by CLSI broth dilution method; format: functional; conditions: ATCC 25416, 18 h; in short: as §2
[12] = tested on: Escherichia coli; assay: Antibacterial activity against Escherichia coli ATCC 25922 assessed as diameter of zone inhibition measured after 18 hrs by CLSI disc diffusion method; format: functional
In short: (§3)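 Disc diffusion on Mueller-Hinton II agar. Compounds dissolved in DMSO. Strains stored at -80 °C and subcultured twice on tryptic soy agar before testing. Inhibition zones read after 35 °C, 18 h.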

[13] = tested on: Enterobacter cloacae; assay: Antibacterial activity against Enterobacter cloacae DSM 6234 assessed as diameter of zone inhibition measured after 18 hrs by CLSI disc diffusion method; format: functional; in short: as §3
[14] = tested on: Escherichia coli; assay: Antibacterial activity against Escherichia coli ATCC 25922 assessed as fold reduction of MIC in presence of efflux pump inhibitor PAbetaN incubated for 18 hrs by CLSI broth microdilution method; format: functional
In short: (§4)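 MICs determined with and without PAβN at 50 mg/L in Mueller-Hinton broth containing 1 mM MgSO₄. 2-fold serial dilutions per CLSI. Fold change taken from the paired MICs after 35 °C, 18 h.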

[15] = tested on: Pseudomonas aeruginosa; assay: Antibacterial activity against Pseudomonas aeruginosa ATCC 27853 assessed as fold reduction of MIC in presence of efflux pump inhibitor PAbetaN incubated for 18 hrs microdilution method; format: functional; in short: as §4
[16] = tested on: Escherichia coli; assay: Inhibition of beta lactamase CMY-2 in Escherichia coli 77 assessed as potentiation of ceftazidime-induced antibacterial activity by measuring diameter of zone inhibition at 0.3 mg incubated for 18 hrs in presence of 30 ug ceftazidime by CLSI disc diffusion method (Rvb=13 mm)
In short: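 AmpC combination disc test on Mueller-Hinton agar, following EUCAST guidance and Yagi et al. Inhibition zones were compared between a CAZ-30 disc and a ceftazidime disc plus agent or PBA, each at 0.3 mg per disc. Plates were incubated at 35 °C for 18 h. A zone difference of at least 5 mm was counted as inhibition.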

[17] = tested on: Klebsiella pneumoniae ATCC BAA-1705; assay: Inhibition of beta lactamase KPC-2 in Klebsiella pneumoniae ATCC BAA 1705 assessed as potentiation of ceftazidime-induced antibacterial activity by measuring ceftazidime MIC at 16 mg/L incubated for 18 hrs by broth dilution method
[18] = tested on: Klebsiella pneumoniae; assay: Inhibition of beta lactamase KPC-2 in Klebsiella pneumoniae 75 assessed as potentiation of ceftazidime-induced antibacterial activity by measuring ceftazidime MIC at 16 mg/L incubated for 18 hrs by broth dilution method (reference value: […] mg/L)
[19] = tested on: Klebsiella pneumoniae; assay: Inhibition of beta lactamase KPC-3 in Klebsiella pneumoniae 81 assessed as potentiation of ceftazidime-induced antibacterial activity by measuring ceftazidime MIC at 16 mg/L incubated for 18 hrs by broth dilution method (reference value: >[…] mg/L)
[20] = tested on: Serratia marcescens; conditions: ATCC 13880
[21] = tested on: Staphylococcus aureus; assay: Bactericidal activity against Staphylococcus aureus ATCC 6538P measured after 18 hrs by CLSI broth dilution method; format: functional
In short: (§5)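 Strains stored at -80 °C and subcultured twice on tryptic soy agar before testing. Compounds dissolved in DMSO. […] MBC then determined per CLSI recommendations.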

[22] = tested on: Staphylococcus epidermidis; assay: Bactericidal activity against Staphylococcus epidermidis ATCC 12228 measured after 18 hrs by CLSI broth dilution method; format: functional; conditions: ATCC 12228, 18 h; in short: as §5
[23] = tested on: Enterococcus faecalis; assay: Bactericidal activity against Enterococcus faecalis ATCC 29212 measured after 18 hrs by CLSI broth dilution method; format: functional; conditions: ATCC 29212, 18 h; in short: as §5
[24] = Cytotoxicity against human MRC5 cells assessed as cell viability at 32 ug/ml incubated for 72 hrs by MTT assay; format: cell-based; conditions: read-out: Activity
In short: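 MRC-5 pd30 human fibroblasts grown in MEM with 10% FBS, 2 mM L-glutamine, penicillin/streptomycin and 1% non-essential amino acids at 37 °C, 5% CO2. Exponentially growing cells trypsinized and seeded at 8×10^3 cells/well, then dosed 18 h later with 2-fold dilutions (0.5% DMSO final) for 72 h. MTT (1 mg/ml final) added for 1 h at 37 °C, formazan dissolved in DMSO, OD read at 570 nm. Four replicates, expressed as % viable versus control.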

[25] = Dissociation constant, pKa2 of compound in 0.1 M NaOH by potentiometric analysis; format: physicochemical

Row | Compound | pKa [1] | MIC [2] [µg/mL] | MIC [3] [µg/mL] | diameter of the inhibition zone (DIZ) [4] | diameter of the inhibition zone (DIZ) [5] | diameter of the inhibition zone (DIZ) [6] | MIC [7] [µg/mL] | MIC [8] [µg/mL] | MIC [9] [µg/mL] | MIC [10] [µg/mL] | MIC [11] [µg/mL] | diameter of the inhibition zone (DIZ) [12] | diameter of the inhibition zone (DIZ) [13] | fold change (FC) [14] | fold change (FC) [15] | inhibition zone (IZ) [16] [mm] | MIC [17] [µg/mL] | MIC [18] [µg/mL] | MIC [19] [µg/mL] | DIZ [20] | also measured
1 | C[Si]1(C)OB(O)c2c(F)c(F)c(F)c(F)c21 | 4.7 | 200 (≈ 800 µM) | 25 (≈ 100 µM) | 21 mm | 13 mm | 35 mm | > 400 | 100 (≈ 400 µM) | 400 (≈ 1600 µM) | 400 (≈ 1600 µM) | > 400 | 18 mm | inactive | 32 | 16 | 22 | 64 | 64 | 64 | inactive | 
2 | C[Si]1(C)OB(O)c2ccc(C(F)(F)F)cc21 | 6.6 | 50 (≈ 203 µM) | 200 (≈ 813 µM) | 12 mm | 13 mm | 15 mm | > 400 | 400 (≈ 1630 µM) | 400 (≈ 1630 µM) | 400 (≈ 1630 µM) | > 400 | inactive | inactive | 16 | 8 |  |  |  |  | inactive | MBC [21]: 100 µg/mL (≈ 406 µM); MBC [22]: 50 µg/mL (≈ 203 µM); MBC [23]: 50 µg/mL (≈ 203 µM)
3 | C[Si]1(C)OB(O)c2ccc(B(O)O)cc21 | 7.7 | 400 (≈ 1800 µM) | 100 (≈ 451 µM) | inactive | inactive | inactive | > 400 | > 400 | > 400 | 400 (≈ 1800 µM) | > 400 | inactive | inactive | 8 | 2 | 22 | 64 | 64 | 64 | inactive | MBC [21]: 200 µg/mL (≈ 901 µM); MBC [22]: 100 µg/mL (≈ 451 µM); MBC [23]: 400 µg/mL (≈ 1800 µM); viability at 72 h, 32 ug/ml [24]: 102%
4 | C[Si]1(C)OB(O)c2ccc(F)c(F)c21 | 6.1 | 100 (≈ 467 µM) | 12.5 (≈ 58.4 µM) | 11 mm | 17 mm | 30 mm | > 400 | > 400 | 200 (≈ 934 µM) | 200 (≈ 934 µM) | > 400 | inactive | inactive | 32 | 32 | 22 | 64 | > 64 | 64 | inactive | viability at 72 h, 32 ug/ml [24]: 74%
5 | C[Si]1(C)OB(O)c2cc(B(O)O)cc(F)c21 | 6.6 | 400 (≈ 1670 µM) | 400 (≈ 1670 µM) | inactive | inactive | inactive | > 400 | > 400 | > 400 | > 400 | > 400 | inactive | inactive | 8 | 2 |  |  |  |  | inactive | pKa [25]: 10.2; MBC [21]: 400 µg/mL (≈ 1670 µM); MBC [22]: 400 µg/mL (≈ 1670 µM)
6 | C[Si]1(C)OB(O)c2c(F)c3c(c(F)c21)B(O)OC3 | 4.7 | > 400 | > 400 | inactive | inactive | inactive | 200 (≈ 741 µM) | 100 (≈ 371 µM) | 400 (≈ 1480 µM) | 50 (≈ 185 µM) | 50 (≈ 185 µM) | inactive | 17 mm | 8 | 8 | 20 | 64 | 64 | 64 | inactive | pKa [25]: 7.8
7 | C[Si]1(C)OB(O)c2ccc(Cl)c(Cl)c21 | 6 | 12.5 (≈ 50.6 µM) | 6.25 (≈ 25.3 µM) | 28 mm | 29 mm | 36 mm | 400 (≈ 1620 µM) | 100 (≈ 405 µM) | 400 (≈ 1620 µM) | 200 (≈ 810 µM) | > 400 | inactive | inactive | 64 | 64 |  |  |  |  | inactive | MBC [21]: 100 µg/mL (≈ 405 µM); MBC [22]: 50 µg/mL (≈ 202 µM); MBC [23]: 400 µg/mL (≈ 1620 µM)
8 | C[Si]1(C)OB(O)c2cc3c(c(F)c21)COB3O | 6.3 | 100 (≈ 397 µM) | 100 (≈ 397 µM) | inactive | inactive | inactive | > 400 | 200 (≈ 794 µM) | > 400 | 200 (≈ 794 µM) | > 400 | inactive | inactive | 16 | 8 | 20 | 64 | > 64 | 64 | inactive | pKa [25]: 8.6; MBC [21]: 400 µg/mL (≈ 1590 µM); MBC [22]: 400 µg/mL (≈ 1590 µM); viability at 72 h, 32 ug/ml [24]: 54.3%
